In the library only some 4.8% were active in any assay of this set; here they are far more common.
ALR H2O2 inh = blocks human ALR sulfhydryl oxidase activity. purified ALR, DTT oxidation, H2O2 HRP-luminol luminescence. inhibition, % (test concentration not listed). AID 485317. P55789. hit rate 3.8% among 290,000;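 active = mean replicate inhibition above about 79%, with every replicate also reaching it, limit read from the data; inconclusive = only one of the two criteria met; inactive = mean below limit and not every replicate reaching it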
Target sequence (P55789 whole entry, looked up): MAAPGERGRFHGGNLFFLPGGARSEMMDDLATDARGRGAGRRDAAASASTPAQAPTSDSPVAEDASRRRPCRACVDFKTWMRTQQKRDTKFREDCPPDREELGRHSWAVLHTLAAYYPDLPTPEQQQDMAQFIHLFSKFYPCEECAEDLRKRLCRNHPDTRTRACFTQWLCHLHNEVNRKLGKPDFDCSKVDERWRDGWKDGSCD
NALP1 inh = NALP1 inhibition; hit rate 0.61% among 280,000; S. cerevisiae NALP1/ASC/caspase-1 growth, X-gal OD620, 72 h; AID 2071; inhibition, % at 10 µM; in the data active = inhibition mostly above about 24%, no sharp cut-off; inactive = mostly below about 32%
UCH37 inh = human UCH37 deubiquitinating enzyme inhibition; purified proteasome/UCH37, Ub-AMC cleavage fluorescence; inhibition, % (test concentration not listed); hit rate 0.33% among 330,000; AID 588478;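 active = mean inhibition over replicate wells above about 20%, limit read from the data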
Target sequence (Q9Y5K5 whole entry, looked up): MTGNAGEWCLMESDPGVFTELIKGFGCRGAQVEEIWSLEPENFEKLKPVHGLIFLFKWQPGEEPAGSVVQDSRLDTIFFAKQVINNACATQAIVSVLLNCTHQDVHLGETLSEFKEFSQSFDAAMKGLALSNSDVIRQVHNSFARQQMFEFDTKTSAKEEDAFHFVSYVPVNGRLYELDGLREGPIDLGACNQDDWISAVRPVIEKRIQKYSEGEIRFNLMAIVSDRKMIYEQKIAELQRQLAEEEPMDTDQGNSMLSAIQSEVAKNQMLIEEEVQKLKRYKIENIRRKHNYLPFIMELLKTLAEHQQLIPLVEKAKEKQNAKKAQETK
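system = Proteasome-associated human UCH37 deubiquitinase | amount = 0.15 nM proteasome as dispensed | medium = pH 7.4 Tris-HCl (50 mM) with ovalbumin, ATP-MgCl2, DTT | incubation = 30 min preincubation with enzyme, 25 min cleavage at room temperature | detection = AMC fluorescence 355/460 nm | read-out basis = percent inhibition | controls = no-proteasome and no-compound wells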
Calb FLC = C. albicans growth modulation with fluconazole; growth inhibition, % (test concentration not listed); C. albicans CaCi-2 (fluconazole-resistant clinical isolate) + fluconazole, Alamar Blue growth, 48 h; hit rate 0.57% among 300,000; AID 1979;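 active = growth inhibition above about 58% in most replicates, limit read from the data, passing the limit was not always enough; inconclusive = exactly half the replicates above a set limit; inactive = most replicates below a set limit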;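 note: all wells also contain fluconazole at 8 µg/ml as a sub-toxic cotreatment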
NLRP3 yeast inh = NALP3 inhibition in yeast; Yeast reconstituted NLRP3/ASC/caspase-1, beta-gal luminescence, 24 h; inhibition, % at 10 µM; hit rate 0.39% among 330,000;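 active = inhibition of 50% or more; inactive = inhibition below 50%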
ATG4B inhibitor = ATG4B (human) cysteine protease inhibition; hit rate 0.51% among 340,000; ATG4B cleavage of LC3-PLA2, NBD-HPC fluorescence, 1 h; inhibition, % at 8.33 µM; in the data active = inhibition above about 40%
Large screens that a line does not name were inactive.

C=CCN1CCc2c(cc(O)c(O)c2Cl)C(c2ccccc2)C1 (configuration not stated)	ALR H2O2 inh 99 (no result: Calb FLC)
CCCCCc1ccc(-c2ccc(/C=C/C(=O)O)cc2)nc1	Calb FLC 81.4
COc1cc(/C=C2/SC(=O)NC2=O)ccc1OC(=O)c1ccco1	none
Cc1ccccc1OCC(=O)NN=Cc1cn(Cc2ccccc2)c2ccccc12	none (no result: ALR H2O2 inh, NALP1 inh, Calb FLC, NLRP3 yeast inh, ATG4B inhibitor)
COc1cc(C2SCC(=O)N2c2c(C)n(C)n(-c3ccccc3)c2=O)ccc1O (configuration not stated)	NALP1 inh 38.4
CCn1c(SCC(=O)N/N=C/c2cc(OC)c(O)c(OC)c2)nc2ccccc21	ALR H2O2 inh 99 (no result: UCH37 inh)
Cc1ccc(C=NNC(=O)c2cncc(Br)c2)o1	none (no result: ALR H2O2 inh, NALP1 inh, Calb FLC, NLRP3 yeast inh, ATG4B inhibitor)
Cc1cc(C)nc(NN2C(=O)/C(=C/c3ccc(O)cc3)SC2=S)n1	ALR H2O2 inh 99.3
CC(C)c1nnc(NC(=O)c2nc(S(=O)(=O)Cc3ccccc3)ncc2Cl)s1	ALR H2O2 inh 97.9 (no result: UCH37 inh)
Cn1c(SCc2ccc(Br)cc2)nc2c(c1=O)SCC2	ALR H2O2 inh 98 (no result: UCH37 inh)
O=C(O)CSC1CC(=O)N(c2cccc(Cl)c2)C1=O (configuration not stated)	none
COc1ccccc1C(=O)NN=Cc1cnc2ccccc2n1	none (no result: ALR H2O2 inh, NALP1 inh, Calb FLC, NLRP3 yeast inh, ATG4B inhibitor)
COc1cc(C(=O)Oc2ccccc2C=NNC(=O)c2ccc(C)c(Cl)c2)cc(OC)c1OC	none (no result: ALR H2O2 inh, NALP1 inh, Calb FLC, NLRP3 yeast inh, ATG4B inhibitor)
COc1cc(/C=C(\C#N)C(=O)c2c[nH]c3ccccc23)cc(OC)c1O	ALR H2O2 inh 99
O=C(O)c1ccc(NN=Cc2cn(-c3ccccc3)nc2-c2cccs2)cc1	none (no result: ALR H2O2 inh, NALP1 inh, Calb FLC, NLRP3 yeast inh, ATG4B inhibitor)
O=C(Cc1ccccc1)NNC(=O)Cc1ccccc1	none
Cc1nn(C(C)C(=O)N/N=C/c2ccc(N(C)C)cc2)c(C)c1[N+](=O)[O-] (configuration not stated)	ALR H2O2 inh 98.5 (no result: UCH37 inh)
O=[N+]([O-])c1ccc(C=Nn2cn[nH]c2=S)cc1	none (no result: ALR H2O2 inh, NALP1 inh, Calb FLC, NLRP3 yeast inh, ATG4B inhibitor)
CCCCCCCC(=O)N1CCN(c2cc3c(cc2F)c(=O)c(C(=O)O)cn3CC)CC1	none
Cc1oc(-c2ccccc2Cl)nc1CS(=O)CC(=O)NCc1cccs1 (configuration not stated)	none (no result: ALR H2O2 inh)
COc1cc(/C=C(\C#N)c2nc3ccc(C)cc3[nH]2)cc([N+](=O)[O-])c1O	UCH37 inh 24 (no result: ALR H2O2 inh, Calb FLC, NLRP3 yeast inh)
COc1ccc(CN(C)S(=O)(=O)c2nnc(NC(=O)c3cccc(OC)c3)s2)cc1	none
CCOC(=O)c1cccc(NS(=O)(=O)Cc2ccccc2)c1	NALP1 inh 44.1
Cc1ccc(O)c(CCc2ccc(O)cc2)n1	ALR H2O2 inh 94
CCOC(=O)c1ccc(N2C(=O)CC(N3CCOCC3)C2=O)cc1 (configuration not stated)	NALP1 inh 30
O=C(O)c1cc(C(=O)O)cc(-c2ccc(/C=c3/sc4nc5ccccc5n4c3=O)o2)c1	none (no result: ALR H2O2 inh, UCH37 inh, Calb FLC, NLRP3 yeast inh)
CCC(=O)NC(c1ccc(C)cc1)c1cc([N+](=O)[O-])c2cccnc2c1O (configuration not stated)	Calb FLC 110 (no result: NLRP3 yeast inh)
Nc1ccc(S(=O)(=O)c2ccc(N)c(N)c2)cc1	ALR H2O2 inh 88.5
COc1cc(SC)ccc1C(=O)Nc1c(Cl)cncc1Cl	ALR H2O2 inh 77
Cc1nnc(NC(=O)c2ccc(S(=O)(=O)N(C)Cc3ccccc3)cc2)o1	Calb FLC 87.4
CCCCC(=O)NC(c1cccs1)c1cc(Cl)c2cccnc2c1O (configuration not stated)	Calb FLC inconclusive
CCC(=O)Nc1nnc(C(C)(C)C)s1	ALR H2O2 inh 98.2
COc1cc(/C=C(\C#N)c2nc3ccccc3n2C)cc(OC)c1O	ALR H2O2 inh 98.8
CC(=NNC(=O)CNC(=O)c1cccnc1)c1cccc(O)c1	none (no result: ALR H2O2 inh, NALP1 inh, Calb FLC, NLRP3 yeast inh, ATG4B inhibitor)
Cc1ccc(-c2nnc(Nc3ccc(OCC(N)=O)cc3)c3ccccc23)cc1S(N)(=O)=O	none (no result: Calb FLC)
Cc1ccc(NC(=O)CSc2nnc(-c3ccco3)c(-c3ccco3)n2)cc1	ALR H2O2 inh 99.1
O=C(CCCNc1ccccc1)N/N=C/c1cccs1	ALR H2O2 inh 98.2 (no result: UCH37 inh)
O=C(Nc1ccc(S(=O)(=O)NC2=NCCCCC2)cc1)c1ccc(Cl)c([N+](=O)[O-])c1	none (no result: NALP1 inh, Calb FLC)
O=C(NN1C(=O)/C(=C/c2ccc(O)cc2)SC1=S)c1cccc(O)c1	ALR H2O2 inh 99.2
COc1ccc(NCc2ccc([N+](=O)[O-])s2)c(OC)c1	ALR H2O2 inh 97.9, NALP1 inh 52.5 (no result: Calb FLC, NLRP3 yeast inh)
Cc1ccc(-c2ccc(C=NNC(=O)Cc3nnc(N)s3)o2)cc1Cl	none (no result: ALR H2O2 inh, NALP1 inh, Calb FLC, NLRP3 yeast inh, ATG4B inhibitor)
COc1cc(C(=O)N/N=C/c2cn(Cc3ccccc3)c3ccccc23)ccc1O	ALR H2O2 inh 85 (no result: UCH37 inh)
CN(c1ccccc1)S(=O)(=O)c1ccc(C(=O)Nc2nnc(C3=COCCO3)o2)cc1	ALR H2O2 inh 97.8, Calb FLC inconclusive
C=CCN1CCN(C(=O)c2ccc(-c3ccccc3)cc2)CC1	none (no result: NALP1 inh)
CC(=O)N1CCN(c2ccc(NCc3ccc(F)cc3)cc2)CC1	ALR H2O2 inh 99
Cc1cc(/C=C(\C#N)c2nc3ccccc3[nH]2)c(C)n1C	UCH37 inh 25
CC(c1ccc(F)cc1)n1c(-c2ccc3ccccc3n2)n[nH]c1=S (configuration not stated)	ALR H2O2 inh 88.5

Assay outcomes deposited in PubChem BioAssay by several laboratories.
